Data published in ChEMBL document CHEMBL1130822, “Synthesis and biological evaluation of new tetrahydronaphthalene derivatives as thromboxane receptor antagonists” (Bioorg Med Chem Lett, 1998).

What was measured:
[1] = species on record: Cavia porcellus; assay: Compound was tested for inhibition of U-46,619 induced increase in tracheal pressure of guinea pigs; format: functional, Trachea; settings: for ED50: Cavia porcellus, Trachea, read-out: ID50
Procedure, shortened: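 Compound given i.v. to guinea pigs; tracheal pressure rise evoked with U46619 by the Konzett–Rossler technique; ID50 expressed in μg/kg.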

[2] = species on record: Homo sapiens; assay: Compound was tested for inhibition of U-46,619 induced aggregation of human platelets; format: functional
Procedure, shortened: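 Human platelet-rich plasma aggregated with the TP-receptor agonist U46619, with and without compound; inhibition of aggregation measured and IC50 expressed in μM.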

[3] = species on record: Oryctolagus cuniculus; assay: Compound was tested for inhibition of U-46,619 induced contraction of isolated rabbit saphenous vein; format: functional; settings: for Kb: Oryctolagus cuniculus, Saphenous vein, read-out: pA2 (converted)
Procedure, shortened: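 Isolated rabbit saphenous vein rings contracted with increasing U46619 concentrations in the absence or presence of compound; antagonism quantified as pA2 values.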

| IC50 ([2]; Homo sapiens) [nM] | IC50 [2] [nM] | Structure (SMILES) | ED50 [1] [mg/kg] | Kb [3] [nM] | ID50 [1] [mg/kg] | pA2 [3] |
| --- | --- | --- | --- | --- | --- | --- |
| 13 |  | O=C(O)CC/C=C\C[C@@H]1CO[C@H](c2ccccc2Cl)O[C@@H]1c1ccccc1O | 0.0007 | 2.51 |  |  |
| 380 |  | O=C(O)CCn1c2c(c3ccccc31)CC(NS(=O)(=O)c1ccc(F)cc1)CC2 (single isomer, unassigned) [RAMATROBAN] | 0.017 | 12.6 |  |  |
|  | 230 | Cc1ccc2c(c1CCC(=O)O)CCC(NS(=O)(=O)c1ccc(Cl)cc1)C2 (stereo in doubt) |  |  | 0.035 |  |
|  | 780 | Cc1ccc2c(c1CCC(=O)O)CCC(NS(=O)(=O)c1ccc(Cl)cc1)C2 (stereo in doubt; 2a (l)) |  |  | 0.015 | 8.2 |
|  | 330 | Cc1ccc2c(c1CCC(=O)O)CCC(NS(=O)(=O)c1ccc(Cl)cc1)C2 (stereo in doubt; 2a) |  |  | 0.031 | 8.9 |
